ChEMBL document CHEMBL3769310, “Scouting new sigma receptor ligands: Synthesis, pharmacological evaluation and molecular modeling of 1,3-dioxolane-based structures and derivatives” (Eur J Med Chem, 2016)
Active and inactive are the calls of the source.

How the values were obtained:
[1] = test system: HeLa; test: Selectivity ratio of Ki for sigma-2 receptor in guinea pig brain membranes to Ki for human 5-HT1A expressed in human HeLa cells; format: cell-based
[2] = Displacement of [3H]DTG from sigma-2 receptor in guinea pig brain membranes after 120 mins by liquid scintillation counting method; format: cell membranes, Cavia porcellus, Membrane
Procedure, shortened: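 Nonspecific with 5 µM DTG. Stopped with ice-cold 10 mM Tris pH 8.0, filtered on PEI-soaked GF/B, scintillation counted. Ki from duplicates, three experiments.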

[3] = test system: HeLa; test: Selectivity ratio of Ki for sigma-1 receptor in guinea pig brain membranes to Ki for human 5-HT1A expressed in human HeLa cells; format: cell-based
[4] = species on record: Cavia porcellus; test: Selectivity ratio of Ki for sigma-1 receptor in guinea pig brain membranes to Ki for sigma-2 receptor in guinea pig brain membranes; format: cell membranes
[5] = target: T1, 5-hydroxytryptamine receptor 1A (Homo sapiens, UniProt P08908); test: Displacement of [3H]8-OH-DPAT from human 5-HT1A expressed in human HeLa cells after 30 mins; format: cell-based
T1 sequence (P08908 whole entry): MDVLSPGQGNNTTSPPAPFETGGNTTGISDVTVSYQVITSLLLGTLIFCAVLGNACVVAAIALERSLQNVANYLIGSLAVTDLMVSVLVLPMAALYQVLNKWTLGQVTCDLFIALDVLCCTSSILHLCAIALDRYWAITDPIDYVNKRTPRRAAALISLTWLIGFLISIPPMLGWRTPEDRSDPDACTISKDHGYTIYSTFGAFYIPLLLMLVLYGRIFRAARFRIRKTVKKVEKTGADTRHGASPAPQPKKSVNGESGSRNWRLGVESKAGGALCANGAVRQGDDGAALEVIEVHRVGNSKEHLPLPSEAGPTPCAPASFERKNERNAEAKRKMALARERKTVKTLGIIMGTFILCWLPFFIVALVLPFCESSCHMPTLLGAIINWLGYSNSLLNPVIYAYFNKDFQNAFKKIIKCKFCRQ

[6] = target: Sigma non-opioid intracellular receptor 1 (Cavia porcellus, UniProt Q60492); test: Displacement of [3H]-(+)-pentazocine from sigma-1 receptor in guinea pig brain membranes after 150 mins by liquid scintillation counting method; format: cell membranes, Membrane
Chain of Sigma non-opioid intracellular receptor 1 (Q60492 whole entry): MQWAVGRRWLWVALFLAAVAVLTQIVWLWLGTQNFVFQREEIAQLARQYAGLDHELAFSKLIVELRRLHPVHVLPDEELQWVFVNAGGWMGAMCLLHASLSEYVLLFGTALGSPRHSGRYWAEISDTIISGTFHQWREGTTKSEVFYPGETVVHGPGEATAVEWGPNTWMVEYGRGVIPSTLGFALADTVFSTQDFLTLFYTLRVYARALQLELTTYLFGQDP

[7] = test system: Rattus norvegicus; test: Analgesic activity in Sprague-Dawley rat assessed as withdrawal latency at 1 mg/kg, sc measured after 30 to 120 mins by tail flick test; format: functional, organism-based
Procedure, shortened: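 Male Sprague-Dawley rats, 180–200 g, 8–10 per group, dosed s.c. Radiant heat tail-flick with I.R. source on lower third of tail at 25 ± 1 °C. Basal latency 3–4 s, taken as mean of three readings at 5 min intervals. Cut-off 10 s. Latencies read at 30, 45, 60, 90 and 120 min after injection; saline group as control. Blinded observers; mean ± SE, two-way ANOVA then t test.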

c1ccc(CN2CCN(CC3CSC(c4ccccc4)(c4ccccc4)S3)CC2)cc1 (centres undefined)
Ratio Ki [1]: > 3 | pKi [2]: 5.64 | Ratio Ki [3]: > 3 | Ratio Ki [4]: 8 | Ki [5]: > 1000 nM | Ki [6]: 302 nM

c1ccc(CN2CCN(CC3COC4(CCCCC4)O3)CC2)cc1 (centres undefined)
Ratio Ki [1]: > 1350 | Activity [7]: inactive | pKi [2]: 7.46 | Ratio Ki [3]: > 1350 | Ratio Ki [4]: 47 | Ki [5]: > 1000 nM | Ki [6]: 0.741 nM

c1ccc(CN2CCN(CCOC(c3ccccc3)c3ccccc3)CC2)cc1
Ratio Ki [1]: > 89 | pKi [2]: 7.95 | Ratio Ki [3]: > 89 | Ratio Ki [4]: 1 | Ki [5]: > 1000 nM | Ki [6]: 20.4 nM

c1ccc(CC2CCN(CC3CSC(c4ccccc4)(c4ccccc4)O3)CC2)cc1 (centres undefined)
Ratio Ki [1]: > 83 | pKi [2]: 7.55 | Ratio Ki [3]: > 83 | Ratio Ki [4]: 2 | Ki [6]: 12 nM

c1ccc(CN2CCN(CC3CCC(c4ccccc4)(c4ccccc4)O3)CC2)cc1 (centres undefined)
Ratio Ki [1]: > 11 | pKi [2]: 6.65 | Ratio Ki [3]: > 11 | Ratio Ki [4]: 3 | Ki [5]: > 1000 nM | Ki [6]: 87.1 nM

c1ccc(CN2CCN(C[C@@H]3CO[C@@](c4ccccc4)(C4CCCCC4)O3)CC2)cc1 (relative stereo)
Ratio Ki [1]: > 56 | pKi [2]: 7.75 | Ratio Ki [3]: > 56 | Ratio Ki [4]: 1 | Ki [5]: > 1000 nM | Ki [6]: 30.9 nM

c1ccc(CC2CCN(CC3COC4(CCCCC4)O3)CC2)cc1 (centres undefined)
Ratio Ki [1]: 81 | pKi [2]: 7.72 | Ratio Ki [3]: 81 | Ratio Ki [4]: 10 | Ki [5]: 162 nM | Ki [6]: 2 nM

c1ccc(CC2CCN(CC3COC(C4CCCCC4)(C4CCCCC4)O3)CC2)cc1 (centres undefined)
Ratio Ki [1]: > 5 | pKi [2]: < 6 | Ratio Ki [3]: > 5 | Ratio Ki [4]: > 5 | Ki [5]: > 1000 nM | Ki [6]: 209 nM

c1ccc(CC2CCN(CC3COC(c4ccccc4)(c4ccccc4)O3)CC2)cc1 (centres undefined)
Ratio Ki [1]: 251 | pKi [2]: 8.2 | Ratio Ki [3]: 251 | Ratio Ki [4]: 3 | Ki [5]: 550 nM | Ki [6]: 2.19 nM

O[C@@H]1[C@@H](CN2CCN(Cc3ccccc3)CC2)CCC1(c1ccccc1)c1ccccc1 (relative stereo)
Ratio Ki [1]: 3 | pKi [2]: 7 | Ratio Ki [3]: 3 | Ratio Ki [4]: 3 | Ki [5]: 126 nM | Ki [6]: 38 nM

O=C1C(CN2CCN(Cc3ccccc3)CC2)CCC1(c1ccccc1)c1ccccc1 (centres undefined)
Ratio Ki [1]: > 1.5 | pKi [2]: 4.9 | Ratio Ki [3]: > 1.5 | Ratio Ki [4]: 20 | Ki [5]: > 1000 nM | Ki [6]: 646 nM

c1ccc(CC2CCN(CC3CSC(c4ccccc4)(c4ccccc4)S3)CC2)cc1 (centres undefined)
Ratio Ki [1]: > 66 | pKi [2]: 7.11 | Ratio Ki [3]: > 66 | Ratio Ki [4]: 5 | Ki [5]: > 1000 nM | Ki [6]: 15.1 nM

c1ccc(CC2CCN(CCOC(c3ccccc3)c3ccccc3)CC2)cc1
Ratio Ki [1]: > 18 | pKi [2]: 6.77 | Ratio Ki [3]: > 18 | Ratio Ki [4]: 3 | Ki [5]: > 1000 nM | Ki [6]: 56.2 nM

OCC(CN1CCC(Cc2ccccc2)CC1)OC(c1ccccc1)c1ccccc1 (centres undefined)
Ratio Ki [1]: 2.5 | pKi [2]: 6.56 | Ratio Ki [3]: 2.5 | Ratio Ki [4]: 1 | Ki [5]: 417 nM | Ki [6]: 200 nM

c1ccc(CC2CCN(CC3CCC(c4ccccc4)(c4ccccc4)O3)CC2)cc1 (centres undefined)
Ratio Ki [1]: > 6 | pKi [2]: 6.69 | Ratio Ki [3]: > 6 | Ratio Ki [4]: 1 | Ki [5]: > 1000 nM | Ki [6]: 174 nM

O[C@H]1[C@@H](CN2CCC(Cc3ccccc3)CC2)CCC1(c1ccccc1)c1ccccc1 (relative stereo)
Ratio Ki [1]: 0.02 | pKi [2]: 5.66 | Ratio Ki [3]: 0.02 | Ratio Ki [4]: 8 | Ki [5]: 7.59 nM | Ki [6]: 282 nM

O[C@@H]1[C@@H](CN2CCC(Cc3ccccc3)CC2)CCC1(c1ccccc1)c1ccccc1 (relative stereo)
Ratio Ki [1]: 0.21 | pKi [2]: 5.05 | Ratio Ki [3]: 0.21 | Ratio Ki [4]: 39 | Ki [5]: 50.1 nM | Ki [6]: 229 nM

O=C1C(CN2CCC(Cc3ccccc3)CC2)CCC1(c1ccccc1)c1ccccc1 (centres undefined)
Ratio Ki [1]: 1 | pKi [2]: 5.66 | Ratio Ki [3]: 1 | Ratio Ki [4]: 2 | Ki [5]: > 1000 nM | Ki [6]: 1120 nM

c1ccc(CC2CCN(C[C@H]3CO[C@@](c4ccccc4)(C4CCCCC4)O3)CC2)cc1
Ratio Ki [1]: > 18 | pKi [2]: 6.43 | Ratio Ki [3]: > 18 | Ratio Ki [4]: 7 | Ki [5]: > 1000 nM | Ki [6]: 56.2 nM

c1ccc(CN2CCN(C[C@H]3CO[C@@](c4ccccc4)(C4CCCCC4)O3)CC2)cc1 (relative stereo)
Ratio Ki [1]: > 933 | pKi [2]: 7.79 | Ratio Ki [3]: > 933 | Ratio Ki [4]: 15 | Ki [5]: > 1000 nM | Ki [6]: 1.07 nM

c1ccc(CN2CCN(CC3COC(C4CCCCC4)(C4CCCCC4)O3)CC2)cc1 (centres undefined)
Ratio Ki [1]: > 29 | pKi [2]: 8.3 | Ratio Ki [3]: > 29 | Ratio Ki [4]: 2 | Ki [5]: > 1000 nM | Ki [6]: 3.39 nM

O[C@H]1[C@@H](CN2CCN(Cc3ccccc3)CC2)CCC1(c1ccccc1)c1ccccc1 (relative stereo)
Ratio Ki [1]: 0.2 | pKi [2]: 6.62 | Ratio Ki [3]: 0.2 | Ratio Ki [4]: 6.8 | Ki [5]: 7.24 nM | Ki [6]: 35.5 nM

c1ccc(CC2CCN(CC3COc4ccccc4O3)CC2)cc1 (centres undefined)
pKi [2]: 7.6 | Ki [6]: 16.6 nM

OCC(CN1CCN(Cc2ccccc2)CC1)OC(c1ccccc1)c1ccccc1 (centres undefined)
Ratio Ki [1]: > 89 | pKi [2]: 7.75 | Ratio Ki [3]: > 89 | Ratio Ki [4]: 2 | Ki [5]: > 1000 nM | Ki [6]: 11.2 nM

c1ccc(CC2CCN(C[C@@H]3CO[C@@](c4ccccc4)(C4CCCCC4)O3)CC2)cc1 (relative stereo)
Ratio Ki [1]: > 19 | pKi [2]: 6.84 | Ratio Ki [3]: > 19 | Ratio Ki [4]: 3 | Ki [5]: > 1000 nM | Ki [6]: 52.5 nM

c1ccc(CN2CCN(CC3COc4ccccc4O3)CC2)cc1 (centres undefined)
pKi [2]: 7.55 | Ki [6]: 15.8 nM

c1ccc(CN2CCN(CC3COC(c4ccccc4)(c4ccccc4)O3)CC2)cc1 (centres undefined)
Ratio Ki [1]: > 589 | pKi [2]: 8.38 | Ratio Ki [3]: > 589 | Ratio Ki [4]: 3 | Ki [5]: > 1000 nM | Ki [6]: 1.7 nM

c1ccc(CN2CCN(CC3CSC(c4ccccc4)(c4ccccc4)O3)CC2)cc1 (centres undefined)
Ratio Ki [1]: > 16 | pKi [2]: 6.67 | Ratio Ki [3]: > 16 | Ratio Ki [4]: 3 | Ki [6]: 63.1 nM
